According to ChEMBL document CHEMBL1121573, “2-(Aminomethyl)phenols, a new class of saluretic agents. 1. Effects of nuclear substitution” (J Med Chem, 1980):
Where “and” joins values, the source holds several entries; their conditions need not be identical. Identical values can stand only once.

What was measured:
Canis familiaris [1] = test: Compound administered intravenously was evaluated for salidiuretic activity measured as sodium ion excretion in Dog; format: ADME, organism-based, Canis lupus familiaris, Urine; design: unit not given beside the values; settings: in vivo, iv
In short: (§1)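 Conditioned female mongrel dogs, postabsorptive, water-loaded (500 mL po) 1 h before sodium pentobarbital anesthesia (30 mg/kg iv). Bladder catheter; creatinine 4 g sc; phosphate–mannitol buffer pH 7.4 infused (3.0 mL/min) throughout. […] Urine Na+ measured; response scored 0–6.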

[2] = Evaluated for salidiuretic activity measured as sodium ion excretion in Rat, administered orally at a dose of 16.5 mg/kg; format: organism-based; design: dose 16.5 mg/kg; settings: Urine
In short: (§2)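 Female Charles-River rats (150–170 g), overnight on sugar diet with water ad libitum. Compound dissolved in DMF, diluted with water containing Tween 80 (final 4% DMF), given po in 5.0 mL; concurrent vehicle placebo. Three rats per metabolism cage; 0–5 h urine analysed for Na+, K+, Cl-. Values: mequiv × 100 per cage, geometric means of three cages per dose; scored 0–6 by Na+.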

[3] = Compound administered orally at a dose of 5 mg/kg was evaluated for salidiuretic activity measured as sodium ion excretion in Rat; format: organism-based; design: dose 5 mg/kg; settings: Urine; in short: as §2
Rattus norvegicus [4] = test: Compound administered orally at a dose of 81 mg/kg was evaluated for salidiuretic activity measured as sodium ion excretion in Rat; format: ADME, organism-based, Urine; design: dose 81 mg/kg, route oral; unit not given beside the values; settings: in vivo, po; in short: as §2
Rattus norvegicus [5] = test: Evaluated for salidiuretic activity measured as sodium ion excretion in Rat, administered orally at a dose of 50 mg/kg; format: functional, Urine; design: unit not given beside the values; settings: route oral; in short: as §2
Canis familiaris [6] = test: Compound administered intravenously at a dose of 5 mg/kg was evaluated for salidiuretic activity measured as sodium ion excretion in Dog; Value ranges from 600-799; format: ADME, organism-based, Canis lupus familiaris, Urine; design: dose 5 mg/kg, route intravenous; unit not given beside the values; settings: in vivo, iv; in short: as §1
Canis familiaris [7] = test: Oral diuretic activity was evaluated by measuring Na+ excretion in dog at 5 mg/kg after ip administration (0-6 hr); format: ADME, organism-based, Canis lupus familiaris, Urine; design: dose 5 mg/kg, route intraperitoneal; settings: in vivo
In short: (§3)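 Spontaneous urine was pooled with bladder urine collected by catheterization at 6 h. Volume was measured and Na+, K+ and Cl− were determined by standard methods. Values are geometric means.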

Rattus norvegicus [8] = test: Maximum fall in mean arterial blood pressure was measured in SH rats when compound was administered at 10 mg/kg perorally; format: functional; settings: route oral
Canis familiaris [9] = test: Salidiuretic activity in dog following i.v. dosing at 5 mg/kg; format: functional, Canis lupus familiaris, Urine; design: unit not given beside the values; settings: route intravenous
In short: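 Conditioned female mongrel dogs, postabsorptive, got a 500 mL oral water load 1 h before pentobarbital anesthesia (30 mg/kg iv). After replicate 15-min control collections, compound was given as an iv stat injection.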

Canis familiaris [10] = test: Oral diuretic activity was evaluated by measuring K+ excretion in dog at 1 mg/kg after ip administration (0-6 hr); format: ADME, organism-based, Canis lupus familiaris, Urine; design: dose 1 mg/kg, route intraperitoneal; settings: in vivo; in short: as §3
Rattus norvegicus [11] = test: Maximum fall in mean arterial blood pressure was measured in SH rats when compound was administered at 40 mg/kg perorally; format: functional; settings: route oral
Canis familiaris [12] = test: Oral diuretic activity was evaluated by measuring Cl- excretion in dog at 0.3 mg/kg after […] (0-6 hr); format: ADME, organism-based, Canis lupus familiaris, Urine; design: dose 0.3 mg/kg, route intraperitoneal; settings: in vivo
Canis familiaris [13] = test: Oral diuretic activity was evaluated by measuring Cl- excretion in dog at 10 mg/kg after […] (0-6 hr); format: ADME, organism-based, Canis lupus familiaris, Urine; design: dose 10 mg/kg, route intraperitoneal; settings: in vivo
Rattus norvegicus [14] = test: Oral diuretic activity was evaluated by measuring K+ excretion in Rat at 9 mg/kg […] (0-5 hr); format: ADME, organism-based, Urine; design: dose 9 mg/kg
In short: (§4)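 Female Charles-River rats (150–170 g) were kept overnight on a sugar diet with water ad libitum. Test substance was dissolved in DMF and diluted with water containing Tween 80 to a final 4% DMF vehicle, then given po in 5.0 mL. Rats were housed three per metabolism cage, and 0–5 h urine was assayed for Na⁺, K⁺ and Cl⁻ alongside concurrent placebo groups. Values are mequiv × 100 per cage, geometric means of three cages per dose.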

Canis familiaris [15] = test: Oral diuretic activity was evaluated by measuring K+ excretion in dog at 0.3 mg/kg after […] (0-6 hr); format: ADME, organism-based, Canis lupus familiaris, Urine; design: dose 0.3 mg/kg, route intraperitoneal; settings: in vivo
Rattus norvegicus [16] = test: Oral diuretic activity was evaluated by measuring Cl- excretion in Rat at 3 mg/kg […] (0-5 hr); format: ADME, organism-based, Urine; design: dose 3 mg/kg, route intraperitoneal; settings: in vivo
Rattus norvegicus [17] = test: Oral diuretic activity was evaluated by measuring Cl- excretion in Rat at 27 mg/kg […] (0-5 hr); format: ADME, organism-based, Urine; design: dose 27 mg/kg; settings: in vivo
Canis familiaris [18] = test: Oral diuretic activity was evaluated by measuring Cl- excretion in dog at 5 mg/kg after […] (0-6 hr); format: ADME, organism-based, Canis lupus familiaris, Urine; design: dose 5 mg/kg, route intraperitoneal; settings: in vivo
Rattus norvegicus [19] = species: Rattus norvegicus; test: Time taken for the decrease in arterial pressure was measured; format: functional, Artery
Rattus norvegicus [20] = test: Oral diuretic activity was evaluated by measuring K+ excretion in Rat at 27 mg/kg […] (0-5 hr); format: ADME, organism-based, Urine; design: dose 27 mg/kg; in short: as §4
Canis familiaris [21] = test: Oral diuretic activity was evaluated by measuring K+ excretion in dog at 10 mg/kg after ip administration (0-6 hr); format: ADME, organism-based, Canis lupus familiaris, Urine; design: dose 10 mg/kg, route intraperitoneal; settings: in vivo; in short: as §3
Rattus norvegicus [22] = test: Oral diuretic activity was evaluated by measuring K+ excretion in Rat at 81 mg/kg after […] (0-5 hr); format: ADME, organism-based, Urine; design: dose 81 mg/kg; in short: as §4
Rattus norvegicus [23] = test: Oral diuretic activity was evaluated by measuring K+ excretion in Rat at 3 mg/kg […] (0-5 hr); format: ADME, organism-based, Urine; design: dose 3 mg/kg; in short: as §4
Canis familiaris [24] = test: Oral diuretic activity was evaluated by measuring Na+ excretion in dog at 0.3 mg/kg after ip administration (0-6 hr); format: ADME, organism-based, Canis lupus familiaris, Urine; design: dose 0.3 mg/kg, route intraperitoneal; settings: in vivo; in short: as §3
Canis familiaris [25] = test: Oral diuretic activity was evaluated by measuring K+ excretion in dog at 5 mg/kg after ip administration (0-6 hr); format: ADME, organism-based, Canis lupus familiaris, Urine; design: dose 5 mg/kg, route intraperitoneal; settings: in vivo; in short: as §3
Rattus norvegicus [26] = test: Maximum fall in mean arterial blood pressure was measured in SH rats when compound was administered at 20 mg/kg perorally; format: functional; settings: route oral
Rattus norvegicus [27] = test: Oral diuretic activity was evaluated by measuring Na+ excretion in Rat at 9 mg/kg after […] (0-5 hr); format: ADME, organism-based, Urine; design: dose 9 mg/kg; settings: in vivo, ip
In short: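 Female Charles-River rats (150–170 g) were kept overnight on a sugar diet with water ad libitum. Compound was dissolved in DMF, then diluted with water containing Tween 80 (3 drops/100 mL) to a final 4% DMF, and given po in 5.0 mL. Rats were housed three per metabolism cage. Urine from 0–5 h was analysed for Na+, K+ and Cl−, with concurrent placebo controls. Values are mequiv × 100 per cage, geometric mean of three cages per dose.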

Canis familiaris [28] = test: Oral diuretic activity was evaluated by measuring Na+ excretion in dog at 1 mg/kg after ip administration (0-6 hr); format: ADME, organism-based, Canis lupus familiaris, Urine; design: dose 1 mg/kg, route intraperitoneal; settings: in vivo; in short: as §3
Canis familiaris [29] = test: Oral diuretic activity was evaluated by measuring Na+ excretion in dog at 10 mg/kg after ip administration (0-6 hr); format: ADME, organism-based, Canis lupus familiaris, Urine; design: dose 10 mg/kg, route intraperitoneal; settings: in vivo; in short: as §3
Canis familiaris [30] = test: Oral diuretic activity was evaluated by measuring Cl- excretion in dog at 1 mg/kg after […] (0-6 hr); format: ADME, organism-based, Canis lupus familiaris, Urine; design: dose 1 mg/kg, route intraperitoneal; settings: in vivo
Canis familiaris [31] = test: Compound administered intravenously was evaluated for salidiuretic activity measured as sodium ion excretion in Dog; Value ranges from 600-799; format: ADME, organism-based, Canis lupus familiaris, Urine; settings: in vivo, iv; in short: as §1
Canis familiaris [32] = test: Compound administered intravenously at a dose of 5 mg/kg was evaluated for salidiuretic activity measured as sodium ion excretion in Dog; Value ranges from 400-599; format: ADME, organism-based, Canis lupus familiaris, Urine; design: dose 5 mg/kg, route intravenous; settings: in vivo, iv; in short: as §1
Canis familiaris [33] = test: Compound administered intravenously was evaluated for salidiuretic activity measured as sodium ion excretion in Dog; Value ranges from 100-249; format: ADME, organism-based, Canis lupus familiaris, Urine; settings: in vivo, iv; in short: as §1
Canis familiaris [34] = test: Compound administered intravenously was evaluated for salidiuretic activity measured as sodium ion excretion in Dog; Value ranges from 100-299; format: ADME, organism-based, Canis lupus familiaris, Urine; settings: in vivo, iv; in short: as §1
Rattus norvegicus [35] = test: Compound administered orally at a dose of 1 mg/kg was evaluated for salidiuretic activity measured as sodium ion excretion in Rat; settings: in vivo, po
Canis familiaris [36] = test: Compound administered intravenously at a dose of 5 mg/kg was evaluated for salidiuretic activity measured as sodium ion excretion in Dog; Value ranges from 0-99; format: ADME, organism-based, Canis lupus familiaris, Urine; design: dose 5 mg/kg, route intravenous; settings: in vivo, iv; in short: as §1

Cc1c(Cl)cc(Cl)c(O)c1CN.Cl
Diuretic activity (Canis familiaris [1]): > 900

Cc1c(Cl)cc(I)c(O)c1CN.Cl
Diuretic activity [2]: 1.4 | Diuretic activity [3]: 0.5 | Diuretic activity (Rattus norvegicus [4]): 2.9 | Diuretic activity (Rattus norvegicus [5]): 2.4 | Diuretic activity (Canis familiaris [6]): 600

NS(=O)(=O)c1cc2c(cc1Cl)NCNS2(=O)=O [HYDROCHLOROTHIAZIDE]
Diuretic activity (Canis familiaris [7]): 18.8 | MAP (Rattus norvegicus [8]): 14 mmHg | Diuretic activity (Canis familiaris [9]): 250 | Diuretic activity (Canis familiaris [10]): 4.8 | MAP (Rattus norvegicus [11]): 26 mmHg | Diuretic activity (Canis familiaris [12]): 8.57 | Diuretic activity (Canis familiaris [13]): 22.9 | Diuretic activity (Rattus norvegicus [14]): 0.38 | Diuretic activity (Canis familiaris [15]): 1.98 | Diuretic activity (Rattus norvegicus [16]): 1.54 | Diuretic activity (Rattus norvegicus [17]): 1.56 | Diuretic activity (Canis familiaris [18]): 26.3 | Duration (Rattus norvegicus [19]): >8 h and 12 h | Diuretic activity (Rattus norvegicus [20]): 0.34 | Diuretic activity (Canis familiaris [21]): 7.1 | Diuretic activity (Rattus norvegicus [22]): 0.37 | Diuretic activity (Rattus norvegicus [23]): 0.34 | Diuretic activity [2]: 0.6 | Diuretic activity (Canis familiaris [24]): 5.4 | Diuretic activity (Canis familiaris [25]): 7.4 | Diuretic activity [3]: 0.4 | MAP (Rattus norvegicus [26]): 25 mmHg | Diuretic activity (Rattus norvegicus [4]): 2.4 | Diuretic activity (Rattus norvegicus [5]): 1.8 | Diuretic activity (Rattus norvegicus [27]): 1.12 | Diuretic activity (Canis familiaris [28]): 16.4 | Diuretic activity (Canis familiaris [29]): 19.6 | Diuretic activity (Canis familiaris [30]): 22

Cc1c(C)c(Cl)c(O)c(CN)c1C.Cl
Diuretic activity (Canis familiaris [31]): 600

Cl.NCc1c(O)cc(Cl)c(Cl)c1Cl
Diuretic activity (Canis familiaris [32]): 400 | Diuretic activity [2]: 2.7 | Diuretic activity [3]: 1.4 | Diuretic activity (Rattus norvegicus [5]): 3.3

CCOC(=O)c1cc(Cl)c(O)c(CN)c1.Cl
Diuretic activity (Canis familiaris [33]): 100

Cc1cc(O)c(CN)c(C)c1Cl.Cl
Diuretic activity (Canis familiaris [34]): 100

COc1c(Cl)c(OC)c(CN)c(O)c1Br.Cl
Diuretic activity [2]: 3.3 | Diuretic activity [3]: 2.6 | Diuretic activity (Rattus norvegicus [5]): 3.6 | Diuretic activity (Rattus norvegicus [35]): 0.7 | Diuretic activity (Canis familiaris [6]): 600

CC(C)(C)c1ccc(O)c(CN)c1.Cl
Diuretic activity (Canis familiaris [36]): 0 | Diuretic activity [2]: 0.5 | Diuretic activity [3]: 0.3 | Diuretic activity (Rattus norvegicus [4]): 1.5 | Diuretic activity (Rattus norvegicus [5]): 1.2
